Screening results: PubChem, several laboratories
Wee1 degr inh: blocks degradation of human Wee1 kinase. hit rate 1.2% among 220,000. reporter increase, % at 5 µM. P30291. HeLa Luc-Wee1K328M stability, luciferase luminescence; 100% = proteasome inhibitor MG132 effect;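 active means activation above the mean of all tested compounds plus 3 SD, set per screening run, cut at about 8.8% in these data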;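 further: cells exposed to compound for 20 h before luminescence read; 0% = DMSO alone and 100% = MG132 at 30 µM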
PHOSPHO1 inh: PHOSPHO1 (human) inhibition; Q8TCT1; recombinant PHOSPHO1, absorbance phosphatase assay; inhibition, % at 13.3 µM; hit rate 1.1% among 290,000; AID 1565; in the data active means inhibition above about 60%
Target sequence (Q8TCT1 whole entry, looked up): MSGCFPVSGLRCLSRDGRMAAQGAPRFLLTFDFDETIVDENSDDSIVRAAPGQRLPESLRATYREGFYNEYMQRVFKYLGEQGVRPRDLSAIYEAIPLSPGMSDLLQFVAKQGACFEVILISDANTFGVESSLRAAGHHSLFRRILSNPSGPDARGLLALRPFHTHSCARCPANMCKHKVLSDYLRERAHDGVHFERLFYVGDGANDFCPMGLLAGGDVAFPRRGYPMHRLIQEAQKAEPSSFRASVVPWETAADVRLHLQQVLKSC
Runt-SMMHC FRET: inhibitors of human RUNX1 Runt domain binding to CBFb-SMMHC | AID 1434 | inhibition, % at 20 µM | Q01196+Q13951 | hit rate 0.74% among 220,000 | Cerulean-Runt/Venus-CBFb-SMMHC FRET ratio 530/480, 1 h;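 active means mean inhibition across duplicate retests at 20 µM reaching about 50%, limit read from the data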;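 further: 0% = DMSO wells and 100% = wells with excess untagged CBFb-SMMHC; inhibitors lower the FRET ratio by blocking Runt binding to CBFb-SMMHC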
Efa HMGR inh: inhibitors of class II HMG-CoA reductase from Enterococcus faecalis; purified E. faecalis HMGR, NADPH absorbance 340 nm kinetic; inhibition, % at 10 µM; hit rate 0.41% among 190,000; AID 1066;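 active means inhibition above a set limit, the median over all tested compounds plus 3 SD, cut at about 9.5% in these data; inconclusive means no clear call, values can overlap the other calls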;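 further: enzyme runs in reverse so mevalonate oxidation gives rising NADPH absorbance; 0% = complete reaction with DMSO and 100% = background rate lacking mevalonate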
Runt-CBFb FRET: Runt domain-CBFb interaction inhibition. Cerulean-Runt/Venus-CBFb FRET ratio 530/480, 1 h. inhibition, % at 20 µM. hit rate 0.46% among 220,000. Q01196+Q13951. AID 1496;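 active means inhibition over about 50% at 20 µM in the single-dose screen, limit read from the data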;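 further: 0% = DMSO wells and 100% = excess unlabeled CBFb competitor control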
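Reagent – Venus-CBFb binding partner, 100 nM · Assay system – Cerulean-tagged RUNX1 Runt domain (FRET donor) fusion protein · Input – 100 nM per protein · Incubation – two 1 h room-temperature incubations shielded from light · Measured by – FRET fluorescence · Medium – Tris buffer pH 7.5 with salts and BSA · Benchmarks – unlabeled CBFb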
RanGTP-Imp inh: disruptors of Ran-importin-beta complex formation – biochemical, FRET, CFP-Ran, YFP-importin-beta, homogeneous, primary screen; cell-free CFP-Ran/YFP-importin-beta FRET ratio; AID 2216; hit rate 1.1% among 300,000; inhibition, % (no concentration beside the values);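 active means more than half of the replicate wells show a fall in the fluorescence ratio signal beyond about 16%, limit read from the data, passing the limit was not always enough; inconclusive means exactly half of the replicate wells pass the set limit; inactive means fewer than half of replicates pass the limit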;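 further: 0% = DMSO wells and 100% = Ran loaded with GDP instead of GTP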
The depositor's hits bear a star; ? = inconclusive; · = not tested or not shown. Shown are actives, neighbours in structure and some others; about 3.4% of the full set was active somewhere.

SMILES	Wee1 degr inh	PHOSPHO1 inh	Runt-SMMHC FRET	Efa HMGR inh	Runt-CBFb FRET	RanGTP-Imp inh
Cc1cc(-c2nc3c4c5c(sc4[nH]c(=O)n3n2)CCC5)c(C)o1	-1	80*	38	2	31	-4
O=C(NCc1ccccn1)C(=O)Nc1cc2c3c(c1)CC(=O)N3CCC2	·	·	·	·	·	-2
COc1cc2nc(SCC(=O)NCCc3ccccc3)n(Cc3ccco3)c(=O)c2cc1OC	1	-36	2	-5	6	-2
Cc1onc(-c2c(F)cccc2Cl)c1C(=O)NNC(=O)C1CCN(Cc2cccc(F)c2)CC1	0	-5	-5	1	1	?
Cc1csc(NC(=O)c2cc3c(s2)-c2ccccc2OC3)n1	0	2	-12	-8	2	49*
Cc1cccc(NC(=O)CSc2nnc(CNC(=O)c3ccco3)o2)c1	·	12	·	·	·	21
CCOC(=O)N1CCN(C(=O)c2cc3c(s2)-c2ccc(Cl)cc2S(=O)(=O)C3)CC1	10*	6	-5	-2	0	-5
COc1cc2ccccc2cc1C(=O)N1CC(C)CC(C)C1 (stereo unspecified)	·	53	·	·	·	0
CC12CC3CC(C)(C1)CC(NCc1ccncc1)(C3)C2	-1	33	-1	-6	0	·
CCOC(=O)C1CCN(CC(=O)c2c(C)[nH]c3cc(C)ccc23)CC1	10*	14	1	3	-2	-5
CCN(CC)N=Nc1[nH]nc2nc(C)cc(C)c12	-1	69*	4	3	2	1
CC(=O)Nc1ccc(S(=O)(=O)NCCc2cc3ccc(C)c(C)c3[nH]c2=O)cc1	·	63*	·	·	·	0
O=C(CC(c1ccccc1)c1ccco1)N1CCCCC1 (stereo unspecified)	1	60*	-23	5	-10	1
CC1(C)CC(=O)C=C(Nc2cccc(F)c2)C1	·	33	·	·	·	28*
O=C(NCCCn1ccnc1)C1CCN(S(=O)(=O)c2ccc(F)cc2)CC1	·	28	·	·	·	3
Cc1nn(CC(=O)OCC(=O)NC(C)c2ccccc2)c(C)c1[N+](=O)[O-] (stereo unspecified)	1	51	-8	-4	3	1
O=C(CSc1nnc(-c2cccnc2)n1Cc1ccco1)c1ccc2ccccc2c1	0	70*	19	-1	26	10
Cc1ccc(-c2cn3nc(-c4ccccc4)c(-c4ccccc4)nc3n2)cc1	1	0	81	·	2	90*
COc1sc(SC)cc1/C=N/NC(=O)c1ccncc1	·	14	·	·	·	2
COc1ccc(C(=O)c2ccc(OC)c3cccc(O)c23)cc1OC	-1	83*	0	-7	12	0
CCN1CCc2c(sc(NC(=O)c3ccc(S(=O)(=O)N4CCOCC4)cc3)c2C(N)=O)C1	4	-4	16	-2	9	?
N#CC1=C(N)SC(N)=C(C#N)C1c1ccoc1	4	21	-28	1	13	40*
COC(=O)C(NC(=O)CCC(=O)N[C@@H](C(=O)OC)c1ccccc1)c1ccccc1 (stereo partly specified)	·	-19	·	·	·	-2
COc1ccc(OCc2nnc(SCC(=O)O)n2N)cc1	0	60*	-4	1	1	0
C#CCOc1ccc(C2C(C#N)=C(N)Oc3cc(O)ccc32)cc1 (stereo unspecified)	·	34	·	·	·	67*
SMILES	Wee1 degr inh	PHOSPHO1 inh	Runt-SMMHC FRET	Efa HMGR inh	Runt-CBFb FRET	RanGTP-Imp inh
COC1CCCN(Cc2c(C(=O)N3CCN(C4CCCCC4)CC3)nc3ccccn23)C1 (stereo unspecified)	·	18	·	·	·	104*
CCOC(=O)/C(C#N)=C/c1cccc(C)c1	-1	12	2	·	1	-1
CCOc1ccc2nc(N3CCCC(C(=O)NC4CCCC4)C3)sc2c1 (stereo unspecified)	·	17	·	·	·	0
CCOCCCN(C)C1CCN(C(=O)c2oc3ccccc3c2NC(=O)c2ccc(F)cc2)CC1	·	33	·	·	·	7
CCn1ccnc1CN(C)Cc1nc(-c2ccccc2)no1	-2	60*	-5	-4	1	-1
Cc1cccn2c(=O)nc(SCC(=O)NCCc3ccccc3)nc12	·	·	·	·	·	0
C/C(=N/NC(=O)C1CCCC1)c1ccc(NC(=O)C(F)(F)F)cc1	·	3	·	·	·	?
COC(=O)c1ccc(NC(=S)NNC(=O)CC(C)C)cc1	10*	39	1	-2	6	-3
COc1ccc2cc(C(=O)c3ccccc3)c(=O)oc2c1	5	13	5	2	2	-4
O=C(COc1ccccc1)N(Cc1cccc(F)c1)C1CCS(=O)(=O)C1 (stereo unspecified)	·	-20	·	·	·	?
CCOc1ccc(/C(O)=C2/C(=O)C(=O)N(CCCN3CCOCC3)C2c2ccc(F)cc2)cc1C (stereo unspecified)	·	42	·	·	·	2
COc1ccccc1OC(C)C(=O)N1CCC(Cc2ccccc2)CC1 (stereo unspecified)	·	31	·	·	·	0
COc1ccc(OC)c(C2=NS(=O)(=O)N(C)C(C(=O)Nc3cccc(C(C)=O)c3)=C2)c1	·	15	·	·	·	8
COc1ccc(NCc2nnc(SCCN3CCCCC3)n2-c2ccc(C)cc2)cc1	-1	50	0	17*	-4	0
CCC1(C)Cc2c(sc3c2c(=O)n(-c2ccccc2)c(=O)n3C)CO1 (stereo unspecified)	-3	77*	0	0	-1	·
Cn1nc(C(=O)Nc2sc3c(c2C#N)CCCC3)ccc1=O	4	-15	-6	-2	5	1
O=C(NC(=S)NNC(=O)c1ccccc1[N+](=O)[O-])c1ccccc1	0	3	38	1	13	0
C/C=C/Cn1c(SC)nc2c1c(=O)[nH]c(=O)n2C	-3	71*	-3	-7	13	0
CSc1c[n+]2c(n1C)CCC2	1	82*	8	-6	-7	5
COc1cc(/C=C(\C#N)c2nnc(N3CCOCC3)n2-c2ccccc2)ccc1O	-2	1	-9	-8	-2	3
COc1cc(OC)c(NC(=O)CCCNC(=O)Cn2cnc3sc(C)c(C)c3c2=O)cc1Cl	·	28	·	·	·	0
Cn1c(NNC(=O)c2ccc(C(C)(C)C)cc2)cc(=O)n(C)c1=O	-2	-5	77*	1	41	7
COc1ccc(NC(=O)C/C(C)=N/NC(=O)C(=O)NC(C)C)c(OC)c1	9.7*	28	-1	2	2	-4
CCOc1cc(/C=C(\C#N)C(=O)Nc2ccccn2)ccc1O	·	30	·	·	·	1
CC(=O)Nc1ccc(NC(=O)COc2ccc(Br)cc2C)cc1	-1	16	-3	3	-3	9
O=C(NN1CCN(Cc2ccccc2)CC1)c1ccc(N2CCOCC2)c([N+](=O)[O-])c1	4	20	3	-3	-2	1
C/C(CC(=O)Nc1ccccc1C#N)=N\NC(=O)c1ccncc1	·	19	·	·	·	5
O=C(CSc1nnc(CNC(=O)c2cccc(C(F)(F)F)c2)o1)NC1CCCC1	·	27	·	·	·	6
